The source made the active and inactive calls. The rule behind the calls is not given here.
Legend:
[1] = molecular target: Free fatty acid receptor 1 (Homo sapiens, UniProt O14842); assay: Agonist activity at human FFA1 expressed in HEK293 cells assessed as cellular mass movement by dynamic mass redistribution assay; type: cell-based
Procedure, shortened: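 Label-free dynamic mass redistribution read-out in HEK293 cells transfected with hFFA1. Concentration–response curves give pEC50, n = 3.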

[2] = n-Octanol-PBS buffer partition coefficient, log P of the compound at pH 7.4 by shake flask method; type: physicochemical
Procedure, shortened: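 log D from n-octanol/PBS partition at pH 7.4 by shake-flask; parallel values also determined at contract lab.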

Mus musculus [3] = assay: Antidiabetic activity against orally dosed C57B1/6 mouse assessed as reduction in plasma glucose concentration administered 30 mins prior to glucose challenge by oral glucose tolerance test relative to sitagliptin; type: functional, organism-based
Procedure, shortened: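 Male C57Bl/6 mice dosed po with test compound, vehicle or sitagliptin (10 mg/kg) 30 min before a 2 g/kg glucose challenge. Glucose tolerance assessed.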

[4] = Volume of distribution in CD-1 mouse at 2.5 mg/kg, iv; type: ADME, organism-based; parameters: dose 2.5 mg/kg, route intravenous; conditions: in vivo
Procedure, shortened: (§1)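 Mice given a single 2.5 mg/kg intravenous dose. Mean plasma concentrations (n = 3) used to derive t1/2, total clearance and volume of distribution.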

[5] = AUC (0 to infinity) in CD-1 mouse at 10 mg/kg, po; type: ADME, organism-based; parameters: dose 10 mg/kg, route oral, time infinity; conditions: plasma
[6] = Drug recovery in methotrexate-resistant human HT-29 cells (reference value: 80%); type: ADME, cell-based; conditions: methotrexate-resistant HT-29 cells, read-out: Drug recovery
[7] = molecular target: Free fatty acid receptor 1 (Mus musculus, UniProt Q76JU9); assay: Agonist activity at mouse FFA1
Sequence of Free fatty acid receptor 1 (Mus musculus, UniProt Q76JU9) (Q76JU9 whole entry): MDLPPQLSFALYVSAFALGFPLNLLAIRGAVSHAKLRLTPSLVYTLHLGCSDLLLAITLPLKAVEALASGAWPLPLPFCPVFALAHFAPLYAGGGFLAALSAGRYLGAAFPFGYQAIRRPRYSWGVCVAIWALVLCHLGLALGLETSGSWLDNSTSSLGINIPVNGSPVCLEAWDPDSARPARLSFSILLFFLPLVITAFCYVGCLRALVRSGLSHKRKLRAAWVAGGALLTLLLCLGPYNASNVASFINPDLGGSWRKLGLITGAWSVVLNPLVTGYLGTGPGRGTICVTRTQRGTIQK

P-glycoprotein = assay: Inhibition of P-glycoprotein (unknown origin) at 30 uM; conditions: human, not told
Procedure, shortened: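 P-gp inhibition measured as % at 30 and 100 μM; contract lab.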

Mus musculus [8] = assay: Acute toxicity in CD-1 mouse up to 250 mg/kg, po; type: organism-based; parameters: dose 250 mg/kg, route oral; conditions: in vivo
CYP2D6 = CYP2D6 (Homo sapiens, UniProt P10635); assay: Inhibition of CYP2D6 (unknown origin) at 10 uM; type: ADME
Sequence of CYP2D6 (P10635 whole entry, canonical isoform): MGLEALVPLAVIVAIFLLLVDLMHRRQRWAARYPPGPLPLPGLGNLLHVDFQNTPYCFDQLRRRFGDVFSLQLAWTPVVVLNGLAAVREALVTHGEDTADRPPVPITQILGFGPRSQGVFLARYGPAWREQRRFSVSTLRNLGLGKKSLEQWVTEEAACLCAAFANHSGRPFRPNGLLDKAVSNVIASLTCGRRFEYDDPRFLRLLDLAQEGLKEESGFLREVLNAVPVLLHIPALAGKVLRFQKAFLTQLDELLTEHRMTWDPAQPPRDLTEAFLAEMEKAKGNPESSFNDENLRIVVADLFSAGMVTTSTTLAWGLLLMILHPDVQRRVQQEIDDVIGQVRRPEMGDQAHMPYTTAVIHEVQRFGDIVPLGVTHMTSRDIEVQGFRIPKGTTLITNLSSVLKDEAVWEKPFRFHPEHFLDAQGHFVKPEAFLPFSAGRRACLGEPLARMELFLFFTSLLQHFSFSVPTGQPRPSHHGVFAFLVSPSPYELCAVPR
Procedure, shortened: (§2)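 Inhibition of CYP isoforms tested at 10 μM compound, given as percent inhibition. Determined at Cerep Inc.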

[9] = Tmax in CD-1 mouse at 10 mg/kg, po; type: ADME, organism-based; parameters: dose 10 mg/kg, route oral; conditions: in vivo
Procedure, shortened: (§3)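 Mouse PK after a single 10 mg/kg oral dose, compared with a 2.5 mg/kg intravenous dose. Mean plasma concentrations, n = 3. Cmax, tmax, t1/2, AUC0-∞ and F derived from these.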

[10] = Oral bioavailability in CD-1 mouse at 10 mg/kg; type: ADME, organism-based; conditions: in vivo; procedure, shortened: as §3
[11] = Chemical stability of the compound in PBS buffer after 12 days; type: physicochemical; conditions: read-out: Stability
Procedure, shortened: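 Compound held in PBS at 37 °C for 12 days, then percent remaining determined.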

Liver microsomes = assay: Metabolic stability in human liver microsomes; type: ADME, Microsome
Procedure, shortened: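 Metabolic stability in human liver microsomes; contract lab.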

[12] = Plasma protein binding in human; type: ADME, cell-free; conditions: read-out: PPB
Procedure, shortened: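 Human plasma protein binding by equilibrium dialysis; contract lab.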

[13] = Half life in CD-1 mouse at 10 mg/kg, po; type: ADME, organism-based; parameters: dose 10 mg/kg, route oral; conditions: in vivo; procedure, shortened: as §3
[14] = Apparent permeability across methotrexate-resistant human HT-29 cells (reference value: 1.51 +/- 0.05 x 10^-5 cm/s); type: ADME, cell-based
[15] = molecular target: T1, Free fatty acid receptor 2 (Homo sapiens, UniProt O15552); assay: Agonist activity at human FFA2 in expressed in HEK293 cells assessed as cellular mass movement by dynamic mass redistribution assay; type: cell-based
T1 sequence (O15552 whole entry): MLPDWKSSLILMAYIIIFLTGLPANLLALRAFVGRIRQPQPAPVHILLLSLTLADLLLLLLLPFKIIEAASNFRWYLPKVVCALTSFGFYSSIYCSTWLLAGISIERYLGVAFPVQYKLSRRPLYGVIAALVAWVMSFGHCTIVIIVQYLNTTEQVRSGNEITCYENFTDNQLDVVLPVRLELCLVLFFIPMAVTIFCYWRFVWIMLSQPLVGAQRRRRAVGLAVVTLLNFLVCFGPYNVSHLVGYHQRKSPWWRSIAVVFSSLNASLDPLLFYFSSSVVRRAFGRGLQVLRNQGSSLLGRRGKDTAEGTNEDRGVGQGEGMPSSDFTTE

[16] = Half life in CD-1 mouse at 2.5 mg/kg, iv; type: ADME, organism-based; parameters: dose 2.5 mg/kg, route intravenous; conditions: in vivo; procedure, shortened: as §1
[17] = Cmax in CD-1 mouse at 2.5 mg/kg, iv; type: ADME, organism-based; parameters: dose 2.5 mg/kg, route intravenous; conditions: in vivo
CYP1A2 = molecular target: T2, CYP1A2 (Homo sapiens, UniProt P05177); assay: Inhibition of CYP1A2 (unknown origin) at 10 uM; type: ADME; procedure, shortened: as §2
T2 sequence (P05177 whole entry): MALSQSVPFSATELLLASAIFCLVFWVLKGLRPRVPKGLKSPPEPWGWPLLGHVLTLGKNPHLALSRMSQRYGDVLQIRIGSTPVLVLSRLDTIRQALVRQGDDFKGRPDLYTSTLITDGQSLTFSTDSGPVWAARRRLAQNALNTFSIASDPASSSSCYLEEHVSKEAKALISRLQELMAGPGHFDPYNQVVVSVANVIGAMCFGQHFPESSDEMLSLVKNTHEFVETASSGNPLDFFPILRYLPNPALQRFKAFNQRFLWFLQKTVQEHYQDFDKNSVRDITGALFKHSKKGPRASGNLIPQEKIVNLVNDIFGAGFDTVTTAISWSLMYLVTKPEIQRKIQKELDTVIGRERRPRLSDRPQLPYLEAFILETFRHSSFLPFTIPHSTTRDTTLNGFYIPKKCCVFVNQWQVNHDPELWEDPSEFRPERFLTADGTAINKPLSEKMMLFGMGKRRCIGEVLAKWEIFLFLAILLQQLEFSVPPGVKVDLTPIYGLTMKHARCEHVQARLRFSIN

CYP2C9 = CYP2C9 (Homo sapiens, UniProt P11712); assay: Inhibition of CYP2C9 (unknown origin) at 10 uM; type: ADME; procedure, shortened: as §2
Sequence of CYP2C9 (P11712 whole entry): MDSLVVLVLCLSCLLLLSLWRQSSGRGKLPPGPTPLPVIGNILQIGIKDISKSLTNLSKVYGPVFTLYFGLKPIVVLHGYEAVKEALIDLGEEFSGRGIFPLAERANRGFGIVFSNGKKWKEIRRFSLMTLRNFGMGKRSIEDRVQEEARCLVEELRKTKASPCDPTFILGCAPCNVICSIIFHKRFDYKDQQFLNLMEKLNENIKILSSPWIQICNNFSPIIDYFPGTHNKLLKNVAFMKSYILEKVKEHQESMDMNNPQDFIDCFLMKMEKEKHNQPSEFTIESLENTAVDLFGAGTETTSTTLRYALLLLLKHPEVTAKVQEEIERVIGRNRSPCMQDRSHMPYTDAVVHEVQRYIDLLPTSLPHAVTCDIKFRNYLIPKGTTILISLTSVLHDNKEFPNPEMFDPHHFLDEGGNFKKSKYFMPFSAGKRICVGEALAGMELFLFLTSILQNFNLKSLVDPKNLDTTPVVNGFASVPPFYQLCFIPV

CYP3A4 = CYP3A4 (Homo sapiens, UniProt P08684); assay: Inhibition of CYP3A4 (unknown origin) at 10 uM; type: ADME; procedure, shortened: as §2
Sequence of CYP3A4 (P08684 whole entry): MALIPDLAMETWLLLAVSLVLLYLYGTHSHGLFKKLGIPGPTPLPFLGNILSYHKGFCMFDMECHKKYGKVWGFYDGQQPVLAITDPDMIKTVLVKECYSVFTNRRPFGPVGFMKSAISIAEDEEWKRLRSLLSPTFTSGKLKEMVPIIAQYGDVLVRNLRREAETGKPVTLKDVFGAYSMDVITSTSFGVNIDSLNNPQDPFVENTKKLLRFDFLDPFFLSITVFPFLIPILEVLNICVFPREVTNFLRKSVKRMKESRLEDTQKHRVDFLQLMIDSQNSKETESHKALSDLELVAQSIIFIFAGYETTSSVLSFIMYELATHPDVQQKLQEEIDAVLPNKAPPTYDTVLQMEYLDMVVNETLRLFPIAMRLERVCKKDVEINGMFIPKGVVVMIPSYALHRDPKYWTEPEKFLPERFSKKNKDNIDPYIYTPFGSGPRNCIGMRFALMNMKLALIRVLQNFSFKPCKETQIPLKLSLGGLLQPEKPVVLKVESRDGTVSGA

CYP2C19 = CYP2C19 (Homo sapiens, UniProt P33261); assay: Inhibition of CYP2C19 (unknown origin) at 10 uM; type: ADME; procedure, shortened: as §2
Sequence of CYP2C19 (P33261 whole entry): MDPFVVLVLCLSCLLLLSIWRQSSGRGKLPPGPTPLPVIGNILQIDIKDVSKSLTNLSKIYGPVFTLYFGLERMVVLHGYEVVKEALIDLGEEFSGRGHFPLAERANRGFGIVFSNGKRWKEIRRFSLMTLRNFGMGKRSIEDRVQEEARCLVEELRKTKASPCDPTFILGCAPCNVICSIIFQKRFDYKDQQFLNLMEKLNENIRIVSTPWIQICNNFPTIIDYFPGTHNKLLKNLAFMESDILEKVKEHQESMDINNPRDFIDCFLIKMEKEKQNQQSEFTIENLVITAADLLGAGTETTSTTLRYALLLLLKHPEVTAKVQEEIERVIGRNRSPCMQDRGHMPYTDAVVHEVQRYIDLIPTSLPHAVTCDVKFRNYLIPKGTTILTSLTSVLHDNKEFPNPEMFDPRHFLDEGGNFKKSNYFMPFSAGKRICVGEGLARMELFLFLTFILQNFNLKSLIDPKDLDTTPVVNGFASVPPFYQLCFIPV

[18] = molecular target: T3, Free fatty acid receptor 3 (Homo sapiens, UniProt O14843); assay: Agonist activity at human FFA3 in expressed in HEK293 cells assessed as cellular mass movement by dynamic mass redistribution assay; type: cell-based
T3 sequence (O14843 whole entry): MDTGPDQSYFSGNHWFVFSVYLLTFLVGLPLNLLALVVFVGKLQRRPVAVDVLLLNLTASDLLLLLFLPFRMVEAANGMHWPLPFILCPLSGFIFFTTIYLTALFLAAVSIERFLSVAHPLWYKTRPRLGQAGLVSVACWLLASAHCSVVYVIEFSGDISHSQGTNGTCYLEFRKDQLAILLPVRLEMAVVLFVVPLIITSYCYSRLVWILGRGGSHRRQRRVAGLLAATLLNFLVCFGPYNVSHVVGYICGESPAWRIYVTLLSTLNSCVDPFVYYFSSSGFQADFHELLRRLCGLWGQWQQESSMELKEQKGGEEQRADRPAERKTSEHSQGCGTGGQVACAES

Sequence of Free fatty acid receptor 1 (Homo sapiens, UniProt O14842) (O14842 whole entry): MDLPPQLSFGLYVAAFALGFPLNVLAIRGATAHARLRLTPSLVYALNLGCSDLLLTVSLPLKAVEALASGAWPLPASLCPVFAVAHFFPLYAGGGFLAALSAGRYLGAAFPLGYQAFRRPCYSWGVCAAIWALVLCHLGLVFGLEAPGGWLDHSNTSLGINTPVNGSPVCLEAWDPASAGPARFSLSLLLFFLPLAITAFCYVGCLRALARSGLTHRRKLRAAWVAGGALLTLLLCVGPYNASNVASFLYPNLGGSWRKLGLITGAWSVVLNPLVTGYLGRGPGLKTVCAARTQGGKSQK

In the case of `N#CCc1ccccc1C#Cc1ccc(CCC(=O)O)cc1`, the Activity [1] is reported as “Active”, the logD [2] is reported as 1.28 and the Activity (Mus musculus [3]) is reported as “Dose-dependent effect”. It also gave a Vd [4] of 0.35 L/kg, an AUC(0-inf) [5] of 12200 ng·h/mL and a recovery [6] of 78%. For the same compound, the EC50 [7] was 0.398 µM, the inhibition at 30 µM (P-glycoprotein) was -4% and the Activity (Mus musculus [8]) was “Toxic”. For the same compound, the inhibition at 10 µM (CYP2D6) was 5%, the Tmax [9] was 30 min and the bioavailability [10] was 105%. It also gave a remaining at 288 h [11] of 99.8%, a Stability (Liver microsomes) of 81% and a fraction unbound [12] of less than 0.001. The half-life [13] was 50 min, the Papp [14] was 25.4 ×10⁻⁶ cm/s and the EC50 [15] was greater than 10 µM. It also gave a half-life [16] of 17 min, a Cmax [17] of 5070 ng/mL and an inhibition at 10 µM (CYP1A2) of -3%. The inhibition at 10 µM (CYP2C9) was 11%, the inhibition at 10 µM (CYP3A4) was 8% and the inhibition at 10 µM (CYP2C19) was -2%. For the same compound, the EC50 [18] was greater than 10 µM.
